Measured values from ChEMBL document CHEMBL4219038, “1-Thiazol-2-yl-N-3-methyl-1H-pyrozole-5-carboxylic acid derivatives as antitumor agents” (Bioorg Med Chem Lett, 2017).
Values after ≈ are worked out from the molar mass of the structure shown. Active and inactive are the calls of the source. The calls are words filed in the database; no cut-off is given here.

Tests used:
SU-DHL10 = assay: Antiproliferative activity against human SU-DHL10 cells; assay type: functional, cell-based
[1] = Antiproliferative activity against human TC71 cells; assay type: functional, cell-based; settings: TC-71
HCT-116 [2] = assay: Antiproliferative activity against human HCT116 cells; assay type: functional, cell-based
[3] = Antiproliferative activity against human […] cells; assay type: functional, cell-based
MCF7 = assay: Antiproliferative activity against human MCF7 cells; assay type: functional, cell-based
MCF-10A = assay: Antiproliferative activity against human MCF10A cells; assay type: cell-based
B cell = assay: Antiproliferative activity against human primary B cells; assay type: cell-based
BJAB = assay: Induction of apoptosis in human BJAB cells by high content cell imaging studies; assay type: functional, cell-based
HCT-116 [4] = assay: Cell cycle arrest in human HCT116 cells assessed as reduction in cell levels at S-phase at 0.001 to 10 uM after 24 hrs EdU-staining based high content imaging analysis; assay type: functional
Summary of the method: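 HCT-116 cells plated on poly-lysine-coated plates overnight, then treated 24 h with compound (DMSO stock diluted into McCoy's medium with 10% FBS). EdU labelling of newly synthesized DNA, 4% formaldehyde fixation, then high-content imaging in three fluorescent channels for total cell count, DNA content and S-phase cells. Means of three biological replicates, SEM.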

[5] = Kinetic solubility of the compound in PBS buffer at pH 7.4; assay type: physicochemical; settings: read-out: Kinetic_solubility
Summary of the method: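 Kinetic solubility measured in PBS buffer, pH 7.4.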

[6] = Kinetic solubility of the compound in PBS buffer at pH 7.4 in presence of 10% FBS; assay type: physicochemical; settings: PBS buffer with 10% FBS, read-out: Kinetic_solubility
[7] = Protein binding in human plasma; assay type: ADME, cell-free; settings: read-out: PPB (converted)
[8] = Tmax in po dosed mouse; assay type: ADME, organism-based; settings: in vivo
[9] = AUC (0 to infinity) in po dosed mouse; assay type: ADME, organism-based; parameters: route oral, time infinity; settings: in vivo
[10] = Initial plasma concentration in iv dosed mouse; assay type: ADME, organism-based
[11] = Half life in iv dosed mouse; assay type: ADME, organism-based; settings: in vivo
[12] = Volume of distribution at steady state in iv dosed mouse; assay type: ADME, organism-based; settings: in vivo, read-out: Vdss
[13] = Cmax in mouse at 2.5 mg/kg; assay type: ADME, organism-based; parameters: dose 2.5 mg/kg; settings: in vivo
[14] = Cmax in mouse at 10 mg/kg; assay type: ADME, organism-based; parameters: dose 10 mg/kg; settings: in vivo
[15] = Cmax in mouse at 50 mg/kg; assay type: ADME, organism-based; parameters: dose 50 mg/kg; settings: in vivo
[16] = AUC (0 to infinity) in mouse at 2.5 mg/kg; assay type: ADME, organism-based; parameters: dose 2.5 mg/kg, time infinity; settings: in vivo
[17] = AUC (0 to infinity) in mouse at 10 mg/kg; assay type: ADME, organism-based; parameters: dose 10 mg/kg, time infinity; settings: in vivo
[18] = AUC (0 to infinity) in mouse at 50 mg/kg; assay type: ADME, organism-based; parameters: dose 50 mg/kg, time infinity; settings: in vivo
[19] = AUC (0 to infinity) in mouse at 100 mg/kg; assay type: ADME, organism-based; parameters: dose 100 mg/kg, time infinity; settings: in vivo
[20] = MRT in mouse at 10 mg/kg, po; assay type: ADME, organism-based; settings: in vivo
[21] = MRT in mouse at 50 mg/kg, po; assay type: ADME, organism-based; settings: in vivo
[22] = MRT in mouse at 100 mg/kg, po; assay type: ADME, organism-based; settings: in vivo
Mus musculus [23] = assay: Ratio of Cmax in mouse at 2.5 mg/kg, po to Cmax in mouse at 50 mg/kg, po; assay type: ADME, organism-based; settings: in vivo
Mus musculus [24] = assay: Toxicity in J:Nu mouse assessed as induction of adverse effects at 10 to 120 mg/kg, po qd for 13 days; assay type: organism-based; settings: in vivo, 312 h
Summary of the method: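 Oral once-daily dosing of J:Nu female mice (N = 4 per group) at 10, 30 and 60 mg/kg for 7 days. The 30 and 60 mg/kg groups were escalated to 90 and 120 mg/kg on days 8–13. Clinical signs and body weights were recorded every day.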

Mus musculus [25] = assay: Toxicity in J:Nu mouse assessed as changes in organ weight at 30 mg/kg, po qd for 7 days followed by 90 mg/kg, po qd for 5 days from day 8 to 13 measured 48 hrs after post last dose by pathology analysis; assay type: organism-based; settings: in vivo
Summary of the method: (§1)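 In J:Nu female mice (N = 4 per group), dosing was oral once daily at 30 or 60 mg/kg in 5% NMP/10% PEG-400/15% Solutol/70% D5W for 7 days. Doses were then raised to 90 or 120 mg/kg respectively on days 8–13. Clinical signs and body weights were recorded daily. Gross pathology, with spleen and liver weights, was done 48 h after the last dose.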

Mus musculus [26] = assay: Toxicity in J:Nu mouse assessed as changes in organ weight at 60 mg/kg, po qd for 7 days followed by 120 mg/kg, po qd for 5 days from day 8 to 13 measured 48 hrs after post last dose by pathology analysis; assay type: organism-based; settings: in vivo; summary of the method: as §1
Mus musculus [27] = assay: Toxicity in J:Nu mouse assessed as organ damage at 60 mg/kg, po qd for 7 days followed by 120 mg/kg, po qd for 5 days from day 8 to 13 measured 48 hrs after post last dose by pathology analysis; assay type: organism-based; settings: in vivo; summary of the method: as §1
[28] = Plasma concentration (7 hrs) in J:Nu mouse at 10 mg/kg, po qd for 7 days measured on day 1; assay type: ADME, organism-based
Summary of the method: (§2)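 J:Nu female mice, N = 4 per group, dosed orally once daily at 10, 30 or 60 mg/kg in 5% NMP, 10% PEG-400, 15% Solutol, 70% D5W. Blood was sampled every other day, alternating Cmax and predose draws. Plasma concentration was taken 7 h after dosing.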

[29] = Plasma concentration (7 hrs) in J:Nu mouse at 60 mg/kg, po qd for 7 days measured on day 1; assay type: ADME, organism-based; summary of the method: as §2
[30] = Plasma concentration (7 hrs) in J:Nu mouse at 10 mg/kg, po qd for 7 days measured on day 5; assay type: ADME, organism-based; summary of the method: as §2
[31] = Cmax in J:Nu mouse plasma at 10 mg/kg, po qd for 7 days; assay type: ADME, organism-based; parameters: dose 10 mg/kg, route oral
Summary of the method: (§3)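 J:Nu female mice, N = 4 per group, dosed orally once daily at 10, 30 or 60 mpk in 5% NMP, 10% PEG-400, 15% Solutol, 70% D5W. The 30 and 60 mpk groups were raised to 90 and 120 mpk from day 8 to 13.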

[32] = Cmax in J:Nu mouse plasma at 30 mg/kg, po qd for 7 days followed by 90 mg/kg, po qd for 5 days from day 8 to 13; assay type: ADME, organism-based; parameters: dose 30 mg/kg, route oral; summary of the method: as §3
[33] = Cmax in J:Nu mouse plasma at 60 mg/kg, po qd for 7 days followed by 120 mg/kg, po qd for 5 days from day 8 to 13; assay type: ADME, organism-based; parameters: dose 60 mg/kg, route oral; summary of the method: as §3
[34] = Dose normalized Cmax in J:Nu mouse plasma at 10 mg/kg, po qd for 7 days; assay type: ADME, organism-based; settings: in vivo, 168 h; summary of the method: as §3
[35] = AUC (0 to infinity) in J:Nu mouse plasma at 30 mg/kg, po qd for 7 days followed by 90 mg/kg, po qd for 5 days from day 8 to 13; assay type: ADME, organism-based; parameters: dose 30 mg/kg, route oral, time infinity; summary of the method: as §3
[36] = AUC (0 to infinity) in J:Nu mouse plasma at 60 mg/kg, po qd for 7 days followed by 120 mg/kg, po qd for 5 days from day 8 to 13; assay type: ADME, organism-based; parameters: dose 60 mg/kg, route oral, time infinity; summary of the method: as §3
[37] = Dose normalized AUC (0 to infinity) in J:Nu mouse plasma at 10 mg/kg, po qd for 7 days; assay type: ADME, organism-based; settings: in vivo, 168 h; summary of the method: as §3
[38] = Dose normalized AUC (0 to infinity) in J:Nu mouse plasma at 30 mg/kg, po qd for 7 days followed by 90 mg/kg, po qd for 5 days from day 8 to 13; assay type: ADME, organism-based; settings: in vivo; summary of the method: as §3

Cc1nn(-c2nc(-c3ccc(Cl)c(Cl)c3)c(SC(C)C)s2)c(C(=O)O)c1-c1cc(Cl)cc(Cl)c1
IC50 (SU-DHL10): 430 nM | IC50 [1]: 290 nM | IC50 (HCT-116 [2]): 600 nM | IC50 [3]: 1570 nM | IC50 (MCF7): 260 nM | IC50 (MCF-10A): 35000 nM | IC50 (B cell): > 40000 nM | Activity (BJAB): Active | Activity (HCT-116 [4]): Active | solubility kinetic [5]: 40.2 µM (≈ 23 µg/mL) | solubility kinetic [6]: > 200 µM | fraction unbound [7]: 0.027 | Tmax [8]: 5 h | AUC(0-inf) [9]: 25.8 µg·h/mL | C0 [10]: 3190 ng/mL | half-life [11]: 8 h | Vd [12]: 0.444 L/kg | Cmax [13]: 1320 ng/mL | Cmax [14]: 15700 ng/mL | Cmax [15]: 138000 ng/mL | AUC(0-inf) [16]: 25.8 µg·h/mL | AUC(0-inf) [17]: 257 µg·h/mL | AUC(0-inf) [18]: 2250 µg·h/mL | AUC(0-inf) [19]: 2120 µg·h/mL | MRT [20]: 10.1 h | MRT [21]: 9.3 h | MRT [22]: 14.3 h | Ratio (Mus musculus [23]): 8.8 | Activity (Mus musculus [24]): Non-Toxic | Activity (Mus musculus [25]): Non-Toxic | Activity (Mus musculus [26]): Non-Toxic | Activity (Mus musculus [27]): Non-Toxic | concentration at 7 h [28]: 19700 ng/mL | concentration at 7 h [29]: 88800 ng/mL | concentration at 7 h [30]: 18200 ng/mL | Cmax [31]: 29000 ng/mL | Cmax [32]: 134000 ng/mL | Cmax [33]: 128000 ng/mL | Cmax/dose [34]: 2897.9 ng/mL | AUC(0-inf) [35]: 1490 µg·h/mL | AUC(0-inf) [36]: 1540 µg·h/mL | AUC/dose [37]: 33000 ng·kg·h/mL/mg | AUC/dose [38]: 16500 ng·kg·h/mL/mg
